Consider 3 molecules from ChEMBL document CHEMBL2046398, “Optimization of (2,3-dihydro-1-benzofuran-3-yl)acetic acids: discovery of a non-free fatty acid-like, highly bioavailable G protein-coupled receptor 40/free fatty acid receptor 1 agonist as a glucose-dependent insulinotropic agent” (J Med Chem, 2012).

Molecules are shown by their SMILES. Active and inactive are the calls of the source. The rule behind the calls is not given here.

Data set [1] is filed under the species Rattus norvegicus. In words: Drug metabolism in rat assessed as biphenylylcarboxylic acid derivative formation in feces. The class given is ADME, organism-based. The following applies: in vivo.
The species entered for data set [2] is Canis familiaris. In words: Drug metabolism in dog assessed as taurine conjugate formation measured in feces. It is filed as ADME, organism-based, Canis lupus familiaris. To be noted: in vivo.
Data set [3] is filed under the species Rattus norvegicus. In words: Drug metabolism in rat assessed as acyl glucuronide derivative formation in bile. The class given is ADME, organism-based. The following applies: in vivo.
The species entered for data set [4] is Rattus norvegicus. In words: Drug metabolism in rat assessed as beta-oxidation derivative formation. To be noted: in vivo. It is filed as ADME, organism-based.
The species named for data set [5] is Canis familiaris. Nature of the data set: Drug metabolism in dog assessed as biphenylylcarboxylic acid derivative formation measured in feces. To be noted: in vivo. The class given is ADME, organism-based, Canis lupus familiaris.
For data set [6], the species on record is Rattus norvegicus. In words: Drug metabolism in rat assessed as biphenylylcarboxylic acid derivative formation. To be noted: in vivo. It is filed as ADME, organism-based.
The species entered for data set [7] is Rattus norvegicus. In words: Drug metabolism in rat assessed as acyl glucuronide derivative formation measured in feces. The class given is ADME, organism-based. To be noted: in vivo.
The species entered for data set [8] is Rattus norvegicus. Nature of the data set: Drug metabolism in rat assessed as taurine conjugate formation measured in bile. To be noted: in vivo. It is filed as ADME, organism-based.
Data set [9] is filed under the species Canis familiaris. Nature of the data set: Drug metabolism in dog assessed as beta-oxidation derivative formation. The class given is ADME, organism-based, Canis lupus familiaris. To be noted: in vivo.
The species entered for data set [10] is Rattus norvegicus. In words: Drug metabolism in rat assessed as taurine conjugate formation measured in feces. The class given is ADME, organism-based. To be noted: in vivo.
Data set [11] is filed under the species Canis familiaris. Nature of the data set: Drug metabolism in dog assessed as acyl glucuronide derivative formation measured in feces. It is filed as ADME, organism-based, Canis lupus familiaris. The following applies: in vivo.
In data set [12] the test system is Rattus norvegicus. In words: Insulinotropic activity in po dosed fasted Wistar fatty rat assessed as […] administered 4 hr prior to glucose-challenge by oral glucose tolerance test relative to vehicle control. It is filed as functional. An outline of the steps: (§1)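 Female Wistar fatty rats, 12–17 weeks old, were fasted overnight. They were dosed orally with compound in 0.5% methylcellulose 1 h (1 mg/kg) or 4 h (3 mg/kg) before a 1 g/kg oral glucose load. Plasma glucose was sampled to 120 min, n = 6. Effective dose was defined by statistical significance on plasma glucose AUC versus vehicle.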

Data set [13] deals with Rattus norvegicus. Nature of the data set: Insulinotropic activity in po dosed fasted Wistar fatty rat assessed as […] administered 1 hr prior to glucose-challenge by oral glucose tolerance test relative to vehicle control. The class given is functional. The method, boiled down: as §1
Data set [14] relates to Rattus norvegicus. Nature of the data set: Insulinotropic activity in po dosed Goto-Kakizaki rat assessed as decrease in plasma glucose level administered 1 hr prior to glucose-challenge by oral glucose tolerance test. It is filed as functional. An outline of the steps:
(§2)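 Male GK rats, 41 weeks old, were fasted overnight. They received compound suspended in 0.5% methylcellulose orally, 1–10 mg/kg, 1 h before a 1 g/kg oral glucose load. Tail-vein blood was taken pre-dose, at 0 min and at 10, 30, 60 and 120 min. Plasma glucose was read by autoanalyzer and insulin by radioimmunoassay, with AUC0–120min. n = 6. Williams/Shirley–Williams tests versus vehicle.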

Data set [15] has as its system Rattus norvegicus. Nature of the data set: Insulinotropic activity in po dosed Goto-Kakizaki rat assessed as increase in plasma insulin secretion administered 1 hr prior to glucose-challenge by oral glucose tolerance test. The class given is functional. An outline of the steps:
as §2

In data set [16] the target is Free fatty acid receptor 1 (Homo sapiens, UniProt O14842). Nature of the data set: Agonist activity at human GP40 receptor expressed in CHO cells assessed as increase in intracellular calcium level at 10 uM for 90 secs by FLIPR assay in the presence of 0.1% BSA relative to gamma-linolenic acid. The class given is functional, cell-based. An outline of the steps:
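CHO dhfr cells stably expressing human GPR40/FFA1 (NM_005303) plated overnight at 37 °C, 5% CO₂, then loaded 60 min at 37 °C with Fluo 4 AM (2.5 μg/mL), 2.5 mmol/L probenecid and 0.1% fatty acid-free BSA. Ca²⁺ rise after compound addition read on FLIPR Tetra for 90 s. Activity = (test − vehicle)/(10 μM γ-linolenic acid − vehicle) × 100.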
In general terms: Calcium assays in cells follow changes in intracellular calcium, usually with a dye or a luminescent sensor.

Data set [17] relates to Rattus norvegicus. In words: Insulinotropic activity in Goto-Kakizaki rat assessed as increase in plasma insulin secretion at 1 to 10 mg/kg, po after 1 hr measured at glucose charge (0 mins).
Data set [18] deals with Rattus norvegicus. In words: Insulinotropic activity in Goto-Kakizaki rat assessed as increase in plasma insulin secretion at 1 to 10 mg/kg, po administered 1 hr prior to glucose-challenge by oral glucose tolerance test. It is filed as functional, organism-based. To be noted: TDE = time-dependent effect. The method, boiled down:
as §2

Data set [19] concerns Rattus norvegicus. Nature of the data set: Insulinotropic activity in Goto-Kakizaki rat assessed as decrease in plasma glucose level at 1 to 10 mg/kg, po administered 1 hr prior to glucose-challenge by oral glucose tolerance test. The class given is functional, organism-based. To be noted: TDE = time-dependent effect. The method, boiled down:
as §2

Free fatty acid receptor 1, sequence (O14842 whole entry): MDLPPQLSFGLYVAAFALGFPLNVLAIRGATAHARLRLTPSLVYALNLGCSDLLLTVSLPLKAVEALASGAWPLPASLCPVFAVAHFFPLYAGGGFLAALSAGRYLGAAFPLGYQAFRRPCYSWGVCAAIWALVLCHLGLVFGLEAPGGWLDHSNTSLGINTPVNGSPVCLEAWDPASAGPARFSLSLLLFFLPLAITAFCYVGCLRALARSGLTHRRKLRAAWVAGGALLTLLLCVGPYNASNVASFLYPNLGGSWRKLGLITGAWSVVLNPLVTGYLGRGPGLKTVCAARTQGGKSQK

Regarding `Cc1cc(OCCCS(C)(=O)=O)cc(C)c1-c1cccc([14CH2]Oc2ccc3c(c2)OC[C@H]3CC(=O)O)c1`, the Drug metabolism result was “Active” in data set [1]; “Active” in data set [2]; “Active” in [3]; “Not Active” in data set [4]; “Active” in data set [5]; “Active” in data set [6]. Moreover, the Drug metabolism entry was “Active” in data set [7]; “Active” in data set [8]; “Not Active” in data set [9]; “Active” in [10]; “Active” in data set [11].
Take `Cc1cc(OCCCS(C)(=O)=O)cc(C)c1-c1cccc(COc2ccc3c(c2)OC[C@H]3CC(=O)O)c1.O`: the results for the ED in data set [12] and in data set [13] were 3 mg/kg and 1 mg/kg, respectively. The minimal effective dose in data set [14] (read-out: MED) is 3 mg/kg; in data set [15] (read-out: MED), 10 mg/kg.
For the molecule `Cc1cc(OCCCS(C)(=O)=O)cc(C)c1-c1cccc(COc2ccc3c(c2)OC[C@H]3CC(=O)O)c1`, the Efficacy in [16] is 107%. Moreover, the Activity result is “Dose-dependent effect” in data set [14], “Dose-dependent effect” in data set [15], “tde” in data set [18] and “tde” in data set [19]. Also, the result in data set [17] was Active.
